# How the values were obtained:
# [1] = test system: Streptococcus pneumoniae; assay: Antibacterial activity against macrolide-susceptible Streptococcus pneumoniae after overnight incubation by agar dilution method; assay type: functional
# How it was run: (§1)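 Agar dilution MICs on Mueller-Hinton agar with 5% sheep blood. Inoculum 10^4 CFU/spot, incubated overnight at 35°C in ambient air. Clinical S. pneumoniae or group A streptococcal isolates; resistance genotypes (erm(B), erm(A), mef(A)/mef(E)) were assigned by PCR. S. pneumoniae ATCC 49619 served as QC strain in each run. Range, MIC50 and MIC90 reported per phenotype group.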
# [2] = test system: Streptococcus pneumoniae; assay: Antibacterial activity against Streptococcus pneumoniae harboring erm(B) gene after overnight incubation by agar dilution method; assay type: functional
# How it was run: (§2)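 Clinical isolates collected 1998–2008, with macrolide-resistance genes confirmed by PCR. MICs by agar dilution on Mueller-Hinton agar with 5% sheep blood. Inoculum 10^4 CFU/spot, incubated overnight at 35°C in ambient air. S. pneumoniae ATCC 49619 was the quality-control strain in every run.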
# [3] = test system: Streptococcus pneumoniae; assay: Antibacterial activity against Streptococcus pneumoniae harboring mef(A) gene after overnight incubation by agar dilution method; assay type: functional; how it was run: as §2
# [4] = test system: Streptococcus pneumoniae; assay: Antibacterial activity against macrolide-resistant Streptococcus pneumoniae harboring erm(B) gene after overnight incubation by agar dilution method; assay type: functional; how it was run: as §1
# [5] = test system: Streptococcus pneumoniae; assay: Antibacterial activity against macrolide-resistant Streptococcus pneumoniae harboring mef(A) gene after overnight incubation by agar dilution method; assay type: functional; how it was run: as §1
# [6] = test system: Streptococcus pneumoniae; assay: Antibacterial activity against macrolide-resistant Streptococcus pneumoniae harboring erm(B) and mef(A) gene after overnight incubation by agar dilution method; assay type: functional; how it was run: as §1
# [7] = test system: Streptococcus pneumoniae; assay: Antibacterial activity against macrolide-resistant Streptococcus pneumoniae harboring mutation in L4 ribosomal protein after overnight incubation by agar dilution method; assay type: functional; how it was run: as §1
# [8] = test system: Streptococcus pyogenes; assay: Antibacterial activity against Streptococcus pyogenes harboring erm(B) gene after overnight incubation by agar dilution method; assay type: functional; how it was run: as §2
# [9] = test system: Streptococcus pyogenes; assay: Antibacterial activity against Streptococcus pyogenes harboring mef(A) gene after overnight incubation by agar dilution method; assay type: functional; how it was run: as §2
# [10] = test system: Streptococcus pyogenes; assay: Antibacterial activity against Streptococcus pyogenes harboring mutation in L4 ribosomal protein after overnight incubation by agar dilution method; assay type: functional; how it was run: as §2
# [11] = test system: Streptococcus pyogenes; assay: Antibacterial activity against macrolide-resistant Streptococcus pyogenes harboring mef(A) gene after overnight incubation by agar dilution method; assay type: functional; how it was run: as §1
# [12] = test system: Streptococcus pyogenes; assay: Antibacterial activity against macrolide-resistant Streptococcus pyogenes harboring erm(A) gene after overnight incubation by agar dilution method; assay type: functional; how it was run: as §1
# [13] = test system: Streptococcus pneumoniae; assay: Antibacterial activity against macrolide-susceptible Streptococcus pneumoniae 1077 after overnight incubation by agar dilution method; assay type: functional
# [14] = test system: Streptococcus pneumoniae; assay: Antibacterial activity against macrolide-susceptible Streptococcus pneumoniae 1077 after 43 passages and 10 compound-free subculturing by retest method; assay type: functional
# [15] = test system: Streptococcus pneumoniae; assay: Antibacterial activity against macrolide-susceptible Streptococcus pneumoniae 1077 after 49 passages and 10 compound-free subculturing by retest method; assay type: functional
# [16] = test system: Streptococcus pneumoniae; assay: Antibacterial activity against macrolide-resistant Streptococcus pneumoniae 24 harboring erm(B) gene after 14 passages and 10 compound-free subculturing by retest method; assay type: functional; settings: Streptococcus pneumoniae, 24; read-out: MIC
# How it was run: (§3)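 Multistep selection by daily serial passage in subinhibitory drug concentrations. Medium was cation-adjusted Mueller-Hinton broth plus 5% lysed horse blood. Each day the next inoculum came from the tube 1–2 dilutions below the MIC whose turbidity matched the growth control, for up to 50 days. Clone MICs by CLSI macrodilution; identity to the parent confirmed by SmaI PFGE.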
# [17] = test system: Streptococcus pneumoniae; assay: Antibacterial activity against macrolide-resistant Streptococcus pneumoniae 1635 harboring erm(A) gene after 32 passages and 10 compound-free subculturing by retest method; assay type: functional; how it was run: as §3
# [18] = test system: Streptococcus pneumoniae; assay: Antibacterial activity against macrolide-resistant Streptococcus pneumoniae 1635 harboring erm(A) gene after 49 passages and 10 compound-free subculturing by retest method; assay type: functional; how it was run: as §3
# [19] = test system: Streptococcus pneumoniae; assay: Antibacterial activity against macrolide-resistant Streptococcus pneumoniae 2686 harboring mutation in L4 ribosomal protein after 25 passages and 10 compound-free subculturing by retest method; assay type: functional
# [20] = test system: Streptococcus pneumoniae; assay: Antibacterial activity against macrolide-susceptible Streptococcus pneumoniae 7127 harboring S20N mutation in L4 ribosomal protein and A105V mutation in L22 ribosomal protein after 15 passages and 10 compound-free subculturing by retest method; assay type: functional
# [21] = test system: Streptococcus pneumoniae; assay: Antibacterial activity against macrolide-susceptible Streptococcus pneumoniae 7127 harboring S20N mutation in L4 ribosomal protein and A105V mutation in L22 ribosomal protein after 43 passages and 10 compound-free subculturing by retest method; assay type: functional
# [22] = test system: Streptococcus pneumoniae; assay: Antibacterial activity against macrolide-resistant Streptococcus pneumoniae 3009 harboring mutation in 23S rRNA after 20 passages and 10 compound-free subculturing by retest method; assay type: functional
# [23] = test system: Streptococcus pneumoniae; assay: Antibacterial activity against macrolide-resistant Streptococcus pneumoniae 3665 harboring mef(A) gene after overnight incubation by agar dilution method; assay type: functional
# [24] = test system: Streptococcus pneumoniae; assay: Antibacterial activity against macrolide-susceptible Streptococcus pneumoniae 7127 harboring S20N mutation in L4 ribosomal protein and A105V mutation in L22 ribosomal protein after overnight incubation by agar dilution method; assay type: functional
# [25] = test system: Streptococcus pneumoniae; assay: Antibacterial activity against macrolide-resistant Streptococcus pneumoniae 3009 harboring mutation in 23S rRNA after overnight incubation by agar dilution method; assay type: functional
# [26] = test system: Streptococcus pyogenes; assay: Antibacterial activity against macrolide-susceptible Streptococcus pyogenes 2132 after overnight incubation by agar dilution method
# [27] = test system: Streptococcus pyogenes; assay: Antibacterial activity against macrolide-susceptible Streptococcus pyogenes 2132 after 28 passages and 10 compound-free subculturing by retest method
# [28] = test system: Streptococcus pyogenes; assay: Antibacterial activity against macrolide-resistant Streptococcus pyogenes 2094 harboring erm(A) gene after 6 passages and 10 compound-free subculturing by retest method
# [29] = test system: Streptococcus pyogenes; assay: Antibacterial activity against macrolide-resistant Streptococcus pyogenes 2094 harboring erm(A) gene after 43 passages and 10 compound-free subculturing by retest method
# [30] = test system: Streptococcus pyogenes; assay: Antibacterial activity against macrolide-resistant Streptococcus pyogenes 2011 harboring mef(A) gene after 35 passages and 10 compound-free subculturing by retest method
# [31] = test system: Streptococcus pyogenes; assay: Antibacterial activity against macrolide-resistant Streptococcus pyogenes 237 harboring mutation in L4 ribosomal protein after overnight incubation by agar dilution method
# [32] = test system: Streptococcus pyogenes; assay: Antibacterial activity against macrolide-resistant Streptococcus pyogenes 2011 harboring mef(A) gene after 50 passages following overnight incubation by agar dilution method
# [33] = test system: Streptococcus pyogenes; assay: Antibacterial activity against macrolide-resistant Streptococcus pyogenes 237 harboring mutation in L4 ribosomal protein after 20 passages and 10 compound-free subculturing by retest method
# [34] = test system: Streptococcus pyogenes; assay: Antibacterial activity against macrolide-resistant Streptococcus pyogenes 237 harboring mutation in L4 ribosomal protein after 43 passages and 10 compound-free subculturing by retest method
compound,measurement,setting,value
CC[C@H]1OC(=O)[C@H](C)[C@@H](O[C@H]2C[C@@](C)(OC)[C@@H](O)[C@H](C)O2)[C@H](C)[C@@H](O[C@@H]2O[C@H](C)C[C@H](N(C)C)[C@H]2O)[C@](C)(OC)C[C@@H](C)C(=O)[C@H](C)[C@@H](O)[C@]1(C)O [CLARITHROMYCIN],MIC50,[1],0.03 µg/mL
same,MIC90,[1],0.06 µg/mL
same,MIC50,[2],> 64 µg/mL
same,MIC50,[3],2 µg/mL
same,MIC90,[3],4 µg/mL
same,MIC50,[4],> 64 µg/mL
same,MIC50,[5],2 µg/mL
same,MIC90,[5],4 µg/mL
same,MIC50,[6],> 64 µg/mL
same,MIC50,[7],16 µg/mL
same,MIC90,[7],32 µg/mL
same,MIC50,[8],> 64 µg/mL
same,MIC90,[8],> 64 µg/mL
same,MIC50,[9],4 µg/mL
same,MIC90,[9],8 µg/mL
same,MIC,[10],1 µg/mL
same,MIC50,[11],4 µg/mL
same,MIC90,[11],8 µg/mL
same,MIC50,[12],2 µg/mL
same,MIC90,[12],> 64 µg/mL
same,MIC,[13],0.016 µg/mL
same,MIC,[14],0.06 µg/mL
same,MIC,[15],> 64 µg/mL
same,MIC,[16],> 64 µg/mL
same,MIC,[17],1 µg/mL
same,MIC,[18],> 64 µg/mL
same,MIC,[19],16 µg/mL
same,MIC,[20],16 µg/mL
same,MIC,[21],0.016 µg/mL
same,MIC,[22],> 64 µg/mL
same,MIC,[23],2 µg/mL
same,MIC,[24],0.03 µg/mL
same,MIC,[25],16 µg/mL
same,MIC,[26],0.03 µg/mL
same,MIC,[27],0.25 µg/mL
same,MIC,[28],> 64 µg/mL
same,MIC,[29],8 µg/mL
same,MIC,[30],4 µg/mL
same,MIC,[31],0.25 µg/mL
same,MIC,[32],8 µg/mL
same,MIC,[33],1 µg/mL
same,MIC,[34],0.5 µg/mL
CCC[C@@H]1C[C@@H](C(=O)N[C@@H]([C@H]2O[C@H](SC)[C@H](O)[C@@H](O)[C@H]2O)[C@H](C)Cl)N(C)C1 [CLINDAMYCIN],MIC50,[1],0.03 µg/mL
same,MIC90,[1],0.06 µg/mL
same,MIC50,[2],> 64 µg/mL
same,MIC50,[3],0.06 µg/mL
same,MIC90,[3],0.06 µg/mL
same,MIC50,[4],> 64 µg/mL
same,MIC50,[5],0.06 µg/mL
same,MIC90,[5],0.06 µg/mL
same,MIC50,[6],0.06 µg/mL
same,MIC50,[7],0.06 µg/mL
same,MIC90,[7],0.125 µg/mL
same,MIC50,[8],> 64 µg/mL
same,MIC90,[8],> 64 µg/mL
same,MIC50,[9],0.06 µg/mL
same,MIC90,[9],0.125 µg/mL
same,MIC,[10],0.06 µg/mL
same,MIC50,[11],0.06 µg/mL
same,MIC90,[11],0.125 µg/mL
same,MIC50,[12],0.125 µg/mL
same,MIC90,[12],0.25 µg/mL
same,MIC,[13],0.016 µg/mL
same,MIC,[14],0.03 µg/mL
same,MIC,[15],8 µg/mL
same,MIC,[16],> 64 µg/mL
same,MIC,[17],0.03 µg/mL
same,MIC,[18],0.25 µg/mL
same,MIC,[19],0.03 µg/mL
same,MIC,[20],1 µg/mL
same,MIC,[21],0.25 µg/mL
same,MIC,[22],1 µg/mL
same,MIC,[23],0.016 µg/mL
same,MIC,[24],0.03 µg/mL
same,MIC,[25],1 µg/mL
same,MIC,[26],0.06 µg/mL
same,MIC,[27],0.03 µg/mL
same,MIC,[28],0.06 µg/mL
same,MIC,[29],0.06 µg/mL
same,MIC,[30],0.06 µg/mL
same,MIC,[31],0.06 µg/mL
same,MIC,[32],0.06 µg/mL
same,MIC,[33],0.03 µg/mL
same,MIC,[34],1 µg/mL

# Source: ChEMBL document CHEMBL1240350, “In vitro activity of CEM-101 against Streptococcus pneumoniae and Streptococcus pyogenes with defined macrolide resistance mechanisms” (Antimicrob Agents Chemother, 2010)
